Results pooled from the literature.
Adora2a: Adenosine receptor A2a (Adora2a, Rattus norvegicus, UniProt P30543)
AGTR2: Type-2 angiotensin II receptor (AGTR2, Homo sapiens, UniProt P50052)
DRD1: D(1A) dopamine receptor (DRD1, Homo sapiens, UniProt P21728)

With `CN1CCCn2c1nc1c2c(=O)n(C)c(=O)n1C` the Ki was 4300 nM (Adora2a; ligand displacement; radioligand; cell membranes).
With `Fc1ccc(C2=Nn3c(nnc3-c3cccc(Br)c3)SC2)cc1` the Ki was 3620 nM (Urease (Canavalia ensiformis, UniProt P07374); enzyme activity; inhibitor).
`CCC(C)[C@H](NC(=O)c1ccc(C(=O)N(C)Cc2ccccc2)cc1)C(=O)O` (stereo in doubt) has a Ki of over 100000 nM (AGTR2; ligand displacement in cells; radioligand).
`CCN1CCCn2c1nc1c2c(=O)n(C)c(=O)n1C` has a Ki of 2650 nM (Adora2a; ligand displacement; radioligand; cell membranes).
For `CCCC[C@H](NC(=O)[C@H](C)c1c(C)[nH]c2ccc(O)cc12)c1ncc(-c2cc3ccccc3nc2OC)[nH]1`, the Ki was 2250 nM (Prostaglandin E2 receptor EP1 subtype (PTGER1, Homo sapiens, UniProt P34995); cell-free assay).
`Cc1cccc(CSc2nc(N)c(C#N)c(-c3cccc(O)c3)c2C#N)n1` gave a Ki of 20.6 nM (Adora2a; ligand displacement; radioligand; cell membranes).
`CCCCOC(=O)NS(=O)(=O)c1sc(CC(C)C)cc1-c1ccc(OC(F)(F)F)c(Cn2ccnc2)c1` has a Ki of 280 nM (AGTR2; ligand displacement; radioligand; cell membranes).
`CC(C)CCCC(C)N1CCCn2c1nc1c2c(=O)n(C)c(=O)n1C` (centres unmarked) gave a Ki of 2030 nM (Adora2a; ligand displacement; radioligand; cell membranes).
`CCC(C)[C@H](NC(=O)c1ccc(C)c(C(=O)N(Cc2ccccc2)Cc2ccccc2)c1)C(=O)O` (stereo in doubt) has a Ki of 2500 nM (AGTR2; ligand displacement in cells; radioligand).
`COc1ccc(-c2c(C#N)c(N)nc(SCc3cccc(C)n3)c2C#N)cc1` gave a Ki of 48 nM (Adora2a; ligand displacement; radioligand; cell membranes).
The Ki of `CCC(C)N1CCCn2c1nc1c2c(=O)n(C)c(=O)n1C` (centres unmarked) is reported as 4640 nM (Adora2a; ligand displacement; radioligand; cell membranes).
`CC1Cc2ccccc2N1C(=O)NCCCCN(C)[C@@H]1Cc2cccc3[nH]c(=O)n(c23)C1` (mixture of isomers) has a Ki of over 10000 nM (DRD1; ligand displacement; radioligand).
`N#Cc1c(N)nc(SCc2cccc(C(=O)O)c2)c(C#N)c1-c1ccccc1` has a Ki of 634 nM (Adora2a; ligand displacement; radioligand; cell membranes).
With `C#CCN1CCCn2c1nc1c2c(=O)n(C)c(=O)n1C` the Ki was 7400 nM (Adora2a; ligand displacement; radioligand; cell membranes).
`CCc1ccc(C(=O)N[C@H](C(=O)O)C(C)CC)cc1C(=O)N(CC)Cc1ccccc1` (stereo in doubt) has a Ki of 8300 nM (AGTR2; ligand displacement in cells; radioligand).
For `Cc1nc2cc(OCCCCN3CCN(c4cccc(Cl)c4Cl)CC3)ccc2s1`, the Ki was 340 nM (Sodium-dependent serotonin transporter (SLC6A4, Homo sapiens, UniProt P31645); ligand displacement; radioligand).
`CC(C)N1CCCn2c1nc1c2c(=O)n(C)c(=O)n1C` gave a Ki of 4950 nM (Adora2a; ligand displacement; radioligand; cell membranes).
For `CCC(C)[C@H](NC(=O)c1ccc(C)c(C(=O)N(C)Cc2ccccc2)c1)C(=O)O` (stereo in doubt), the Ki was 7600 nM (AGTR2; ligand displacement in cells; radioligand).
With `CCCCCN1CCCn2c1nc1c2c(=O)n(C)c(=O)n1C` the Ki was 3060 nM (Adora2a; ligand displacement; radioligand; cell membranes).
With `N#Cc1c(N)nc(SCC(N)=O)c(C#N)c1-c1ccc2c(c1)OCO2` the Ki was 429 nM (Adora2a; ligand displacement; radioligand; cell membranes).
The Ki of `CCC(C)[C@H](NC(=O)c1cccc(C(=O)N(CC)CC)c1)C(=O)O` (stereo in doubt) is reported as 22000 nM (AGTR2; ligand displacement in cells; radioligand).
The Ki of `COc1ccc(-c2c(C#N)c(N)nc3sc(C(N)=O)c(N)c23)cc1` is reported as 561 nM (Adora2a; ligand displacement; radioligand; cell membranes).
With `CCC(C)[C@H](NC(=O)c1cccc(C(=O)N(CC)Cc2ccccc2)c1)C(=O)O` (stereo in doubt) the Ki was 11000 nM (AGTR2; ligand displacement in cells; radioligand).
`O=C1c2ccccc2CCCN1CCCCN1CCN(c2ccccn2)CC1` gave a Ki of 1260 nM (DRD1; cell-free assay; radioligand).
With `CCC(C)[C@H](NC(=O)c1ccc(C)c(C(=O)N(CC)Cc2ccccc2)c1)C(=O)O` (stereo in doubt) the Ki was 3400 nM (AGTR2; ligand displacement in cells; radioligand).
`C=CCN1CCCn2c1nc1c2c(=O)n(C)c(=O)n1C` has a Ki of 2620 nM (Adora2a; ligand displacement; radioligand; cell membranes).
